ChEMBL document CHEMBL2157986, “The multiobjective based design, synthesis and evaluation of the arylsulfonamide/amide derivatives of aryloxyethyl- and arylthioethyl- piperidines and pyrrolidines as a novel class of potent 5-HT₇ receptor antagonists” (Eur J Med Chem, 2012)

Tests used:
[1] = biological target: 5-hydroxytryptamine receptor 7 (Homo sapiens, UniProt P34969); assay: Displacement of [3H]-5-CT from human 5-HT7b receptor expressed in HEK293 cells after 1 hr; type: cell-based
[2] = biological target: T1, 5-hydroxytryptamine receptor 1A (Homo sapiens, UniProt P08908); assay: Displacement of [3H]-8-OH-DPAT from human 5-HT1A receptor expressed in HEK293 cells after 1 hr; type: cell-based
T1 sequence (P08908 whole entry): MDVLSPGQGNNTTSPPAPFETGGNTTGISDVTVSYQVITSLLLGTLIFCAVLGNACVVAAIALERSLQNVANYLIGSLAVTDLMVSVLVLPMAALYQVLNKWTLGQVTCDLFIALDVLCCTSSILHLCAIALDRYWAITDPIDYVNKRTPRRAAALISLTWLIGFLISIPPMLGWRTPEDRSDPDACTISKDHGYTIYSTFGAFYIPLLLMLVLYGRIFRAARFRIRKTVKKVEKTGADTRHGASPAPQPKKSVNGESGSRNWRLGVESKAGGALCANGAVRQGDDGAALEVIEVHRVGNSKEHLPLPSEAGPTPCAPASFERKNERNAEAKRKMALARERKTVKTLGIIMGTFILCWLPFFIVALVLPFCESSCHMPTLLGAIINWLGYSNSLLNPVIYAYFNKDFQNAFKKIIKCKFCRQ
Method in brief: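 Membranes from stably transfected HEK293 cells (human 5-HT1A), homogenized in 50 mM Tris–HCl, 0.1 mM EDTA, 4 mM MgCl2, 10 µM pargyline, 0.1% ascorbate; incubated 1 h at room temperature, then rapid filtration and radioactivity counting. Nonspecific binding with 10 µM 5-HT.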

[3] = biological target: 5-hydroxytryptamine receptor 6 (Homo sapiens, UniProt P50406); assay: Displacement of [3H]-LSD from human 5-HT6 receptor expressed in HEK293 cells after 1 hr; type: cell-based
D(2) dopamine receptor = D(2) dopamine receptor (Homo sapiens, UniProt P14416); assay: Binding affinity to human dopamine D2L receptor expressed in HEK293 cells after 1 hr; type: cell-based
Homo sapiens = species on record: Homo sapiens; assay: Selectivity ratio of Ki for human 5-HT1A receptor to Ki for human 5-HT7b receptor

5-hydroxytryptamine receptor 7, sequence (P34969 whole entry): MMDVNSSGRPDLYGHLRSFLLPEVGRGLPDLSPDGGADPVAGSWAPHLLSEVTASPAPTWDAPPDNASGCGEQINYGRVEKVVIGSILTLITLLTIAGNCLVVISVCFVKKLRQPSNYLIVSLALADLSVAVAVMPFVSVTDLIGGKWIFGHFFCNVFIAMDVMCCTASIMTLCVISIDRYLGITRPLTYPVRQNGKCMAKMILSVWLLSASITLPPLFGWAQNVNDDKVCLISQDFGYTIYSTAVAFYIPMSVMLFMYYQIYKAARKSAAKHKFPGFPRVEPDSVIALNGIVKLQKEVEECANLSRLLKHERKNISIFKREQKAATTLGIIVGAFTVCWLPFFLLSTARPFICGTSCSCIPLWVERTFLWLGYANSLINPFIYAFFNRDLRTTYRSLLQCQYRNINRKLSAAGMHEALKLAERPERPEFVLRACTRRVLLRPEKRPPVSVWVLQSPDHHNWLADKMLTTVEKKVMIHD
D(2) dopamine receptor, sequence (P14416 whole entry): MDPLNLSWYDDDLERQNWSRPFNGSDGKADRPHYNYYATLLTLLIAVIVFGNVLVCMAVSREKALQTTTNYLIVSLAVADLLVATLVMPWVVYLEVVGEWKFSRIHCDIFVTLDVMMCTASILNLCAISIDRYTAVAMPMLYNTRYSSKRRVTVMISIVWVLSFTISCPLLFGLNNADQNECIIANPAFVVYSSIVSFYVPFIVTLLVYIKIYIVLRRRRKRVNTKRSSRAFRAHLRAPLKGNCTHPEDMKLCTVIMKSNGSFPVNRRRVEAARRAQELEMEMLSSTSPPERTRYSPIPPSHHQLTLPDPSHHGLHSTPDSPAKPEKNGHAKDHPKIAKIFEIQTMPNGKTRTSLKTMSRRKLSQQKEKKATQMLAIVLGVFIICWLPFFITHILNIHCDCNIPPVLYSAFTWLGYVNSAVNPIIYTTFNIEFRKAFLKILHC
5-hydroxytryptamine receptor 6, sequence (P50406 whole entry): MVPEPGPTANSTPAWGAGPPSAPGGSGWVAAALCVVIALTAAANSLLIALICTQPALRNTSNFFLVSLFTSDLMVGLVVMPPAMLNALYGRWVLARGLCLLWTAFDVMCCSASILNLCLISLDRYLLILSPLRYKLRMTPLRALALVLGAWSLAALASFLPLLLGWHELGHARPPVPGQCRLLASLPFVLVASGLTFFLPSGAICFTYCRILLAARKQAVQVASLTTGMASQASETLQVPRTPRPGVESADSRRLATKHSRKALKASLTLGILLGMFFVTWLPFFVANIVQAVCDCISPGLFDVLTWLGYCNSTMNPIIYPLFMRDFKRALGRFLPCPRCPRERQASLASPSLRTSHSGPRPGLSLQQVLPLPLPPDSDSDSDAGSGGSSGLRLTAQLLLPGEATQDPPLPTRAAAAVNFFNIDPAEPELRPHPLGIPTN

SMILES	Ki [1]	Ki [2]	Ki [3]	Ki (D(2) dopamine receptor)	Ratio Ki (Homo sapiens)
O=S(=O)(NCC1CCN(CCOc2cccc(F)c2)CC1)c1cccc(Cl)c1	2190 nM	283 nM	831 nM	560 nM	< 1
CSc1ccccc1OCCN1CCC(NS(=O)(=O)c2cccc(Cl)c2)C1 (stereo not given)	15 nM	5 nM	185 nM	36 nM	< 1
O=S(=O)(NC1CCN(CCOc2cccc(F)c2)C1)c1ccc(F)c(F)c1 (stereo not given)	293 nM	230 nM	951 nM	523 nM	< 1
CCOc1ccccc1C(=O)NC1CCN(CCOc2ccccc2C(C)C)C1 (stereo not given)	204 nM				
Cc1ccccc1C(=O)NC1CCN(CCSc2cccc(Cl)c2Cl)C1 (stereo not given)	427 nM				
O=S(=O)(NC1CCN(CCOc2cccc(Cl)c2Cl)C1)c1ccc(Cl)s1 (stereo not given)		28 nM	91 nM	67 nM	
CSc1ccccc1OCCN1CCC(NS(=O)(=O)c2ccc(F)cc2)C1 (stereo not given)	11 nM	10 nM	357 nM	41 nM	1
O=S(=O)(N[C@@H]1CCN(CCOc2ccccc2-c2ccccc2)C1)c1ccc(Cl)s1		75 nM	202 nM	39 nM	
Cc1ccccc1C(=O)NC1CCN(CCOc2ccccc2-c2ccccc2)C1 (stereo not given)	59 nM				
O=S(=O)(NC1CCN(CCOc2ccccc2-c2ccccc2)CC1)c1ccc(F)c(F)c1	7 nM	313 nM	199 nM	63 nM	45
Cc1ccccc1C(=O)NCC1CCN(CCOc2ccccc2C(C)(C)C)CC1	1500 nM				
O=C(NC1CCN(CCOc2cccc3c2CCCC3)C1)c1cccc(F)c1 (stereo not given)	2220 nM				
O=S(=O)(NC1CCN(CCOc2ccccc2-c2ccccc2)C1)c1ccc(F)c(F)c1 (stereo not given)	7 nM	92 nM	327 nM	24 nM	13
CSc1ccccc1OCCN1CCC(NS(=O)(=O)c2ccc(Cl)s2)CC1	17 nM				
O=S(=O)(c1ccc2cc[nH]c2c1)N1CCC[C@@H]1CCN1CCC(Oc2ccc(Cl)cc2)CC1	3.2 nM	250 nM			
CCOc1ccccc1C(=O)NC1CCN(CCSc2ccccc2-c2ccccc2)CC1	329 nM				
CC(C)c1ccccc1OCCN1CC[C@@H](NS(=O)(=O)c2ccc(Cl)s2)C1		49 nM	200 nM	20 nM	
O=S(=O)(NC1CCN(CCOc2cccc3c2CCCC3)C1)c1cccs1 (stereo not given)	27 nM	13 nM	102 nM	72 nM	< 1
COc1ccc(OC)c(S(=O)(=O)NCC2CCN(CCOc3ccccc3C(C)C)CC2)c1	27 nM				

SMILES	Ki [1]	Ki [2]	Ki [3]	Ki (D(2) dopamine receptor)	Ratio Ki (Homo sapiens)
O=C(NC1CCN(CCOc2cc(Cl)ccc2Cl)CC1)c1ccc2ccccc2n1	873 nM				
O=S(=O)(NC1CCN(CCOc2cccc3c2CCCC3)C1)c1ccc(F)cc1 (stereo not given)	16 nM	22 nM	96 nM	72 nM	1
O=S(=O)(NC1CCN(CCOc2ccccc2-c2ccccc2)C1)c1cccs1 (stereo not given)	10 nM	45 nM	267 nM	16 nM	5
O=C(NC1CCN(CCSc2cccc(Cl)c2Cl)C1)c1ccc2ccccc2n1 (stereo not given)	1110 nM				
CCOc1ccccc1C(=O)NC1CCN(CCOc2ccccc2-c2ccccc2)C1 (stereo not given)	85 nM				
Cc1ccccc1C(=O)NC1CCN(CCSc2cccc(Cl)c2Cl)CC1	815 nM				
O=S(=O)(NC1CCN(CCOc2cc(Cl)ccc2Cl)C1)c1ccc(F)c(F)c1 (stereo not given)	97 nM				
O=S(=O)(NC1CCN(CCOc2ccccc2)C1)c1ccc(Cl)s1 (stereo not given)		65 nM	957 nM	318 nM	
CSc1ccccc1OCCN1CCC(CNS(=O)(=O)c2cccc(Cl)c2)CC1	78 nM	18 nM	147 nM	50 nM	< 1
O=S(=O)(NC1CCN(CCOc2ccccc2-c2ccccc2)C1)c1cc(F)ccc1F (stereo not given)	9 nM	81 nM	515 nM	18 nM	9
O=C(NC1CCN(CCSc2ccccc2-c2ccccc2)CC1)c1ccc2ccccc2n1	865 nM				
CC(C)c1ccccc1OCCN1CCC(NS(=O)(=O)c2cccc(Cl)c2)C1 (stereo not given)	4 nM	31 nM	245 nM	25 nM	8
O=S(=O)(NC1CCN(CCOc2ccccc2-c2ccccc2)C1)c1ccc(F)cc1 (stereo not given)	5 nM				
CC(C)(C)c1ccccc1OCCN1CCC(NC(=O)c2cccc(F)c2)CC1	1670 nM				
CC(C)c1ccccc1OCCN1CCC(CNS(=O)(=O)c2ccc(F)cc2)CC1	60 nM	141 nM	313 nM	50 nM	2
O=C(NCC1CCN(CCOc2cc(Cl)ccc2Cl)CC1)c1cccc(F)c1	415 nM				
O=C(NC1CCN(CCOc2cccc(-c3ccccc3)c2)C1)c1cccc(F)c1 (stereo not given)	709 nM				
O=S(=O)(NC1CCN(CCOc2cccc3c2CCCC3)C1)c1cc(F)ccc1F (stereo not given)	16 nM	10 nM	156 nM	60 nM	< 1
CC(C)c1ccccc1OCCN1CCC(NS(=O)(=O)c2ccc(F)cc2)CC1	0.3 nM	436 nM	240 nM	51 nM	1450

SMILES	Ki [1]	Ki [2]	Ki [3]	Ki (D(2) dopamine receptor)	Ratio Ki (Homo sapiens)
CC(C)c1ccccc1OCCN1CCC(CNS(=O)(=O)c2cccc(Cl)c2)CC1	46 nM	104 nM	177 nM	66 nM	2
O=S(=O)(NC1CCN(CCOc2cccc(F)c2)C1)c1cccs1 (stereo not given)	1440 nM	270 nM	1780 nM	729 nM	< 1
CC(C)c1ccccc1OCCN1CCC(CNC(=O)c2cccs2)CC1	407 nM				
O=S(=O)(NC1CCN(CCOc2ccccc2-c2ccccc2)CC1)c1ccc(Cl)s1	12 nM				
CSc1ccccc1OCCN1CCC(NC(=O)c2cccs2)CC1	1140 nM				
O=S(=O)(NC1CCN(CCOc2cc(Cl)ccc2Cl)C1)c1ccc(Cl)s1 (stereo not given)		717 nM	225 nM	78 nM	
CCOc1ccccc1C(=O)NC1CCN(CCOc2cccc(NC(C)=O)c2)C1 (stereo not given)	3370 nM				
O=C(NC1CCN(CCOc2ccccc2-c2ccccc2)CC1)c1cccc(F)c1	391 nM				
O=S(=O)(NC1CCN(CCSc2ccccc2-c2ccccc2)CC1)c1ccc(F)c(F)c1	93 nM				
CCOc1ccccc1C(=O)NC1CCN(CCOc2cccc(-c3ccccc3)c2)C1 (stereo not given)	1100 nM				
CC(C)c1ccccc1OCCN1CC[C@H](NS(=O)(=O)c2ccc(Cl)s2)C1		89 nM	537 nM	25 nM	
Cc1ccccc1C(=O)NCC1CCN(CCOc2cccc(-c3ccccc3)c2)CC1	2670 nM				
O=C(NC1CCN(CCOc2cccc(Cl)c2Cl)C1)c1ccc2c(c1)OCCO2 (stereo not given)	161 nM				
O=S(=O)(N[C@H]1CCN(CCOc2ccccc2-c2ccccc2)C1)c1ccc(Cl)s1		147 nM	551 nM	8 nM	
CCOc1ccccc1C(=O)NC1CCN(CCOc2ccccc2C(C)C)CC1	311 nM				
CCOc1ccccc1C(=O)NCC1CCN(CCOc2ccccc2SC)CC1	1190 nM				
O=C(NC1CCN(CCOc2ccccc2-c2ccccc2)CC1)c1cccs1	276 nM				
O=C(NCC1CCN(CCOc2ccccc2-c2ccccc2)CC1)c1ccc2ccccc2n1	334 nM				
Cc1ccccc1C(=O)NCC1CCN(CCOc2cccc3c2CCCC3)CC1	409 nM				
